Test results reported in ChEMBL document CHEMBL2203189, “Synthesis and pharmacology of 1-alkyl-3-(1-naphthoyl)indoles: steric and electronic effects of 4- and 8-halogenated naphthoyl substituents” (Bioorg Med Chem, 2012).
Activity calls are given as the source filed them. No cut-off for these calls is given here.

Tests used:
Mus musculus [1] = experiment: Locomotor activity in Harlan ICR mouse assessed as inhibition of activity level at 80 umol/kg, iv from 5 to 15 mins by spontaneous locomotor activity test relative to vehicle treated control; format: functional
Method in brief: (§1)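 Male ICR mice, n = 6 per dose, single probe dose iv in emulphor–ethanol–saline 1:1:18. Photocell beam interruptions recorded over 10 min, at 5–15 min after dosing. Result given as % inhibition relative to the vehicle group.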

Mus musculus [2] = experiment: Hypothermic activity in Harlan ICR mouse assessed as change in rectal temperature at 80 umol/kg, iv at 30 mins; format: functional
Method in brief: (§2)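 Male ICR mice, n = 6 per dose. Single probe dose iv in emulphor–ethanol–saline 1:1:18. Rectal temperature taken with a thermistor probe at 25 mm depth before dosing and at 30 min. Result given as change from pre-injection value (°C).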

Mus musculus [3] = experiment: Induction of catalepsy in Harlan ICR mouse at 80 umol/kg, iv at 40 mins measured for 5 mins by ring immobility test; format: functional
Method in brief: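 Male ICR mice given a single iv probe dose in emulphor–ethanol–saline 1:1:18. At 40 min placed on a 5.5 cm ring raised 16 cm and observed for 5 min by blinded raters. Up to 5 escapes allowed; mice escaping before 2.5 min excluded. Immobility index = time motionless / 300 s × 100.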

Cannabinoid receptor 2 = Cannabinoid receptor 2 (Homo sapiens, UniProt P34972); experiment: Displacement of [3H]CP55940 from human CB2 receptor expressed in CHO cells after 1 hr by liquid scintillation spectrophotometry; format: cell-based
Method in brief: (§3)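 Membranes (50 µg) from CHO cells stably expressing human CB2, cultured in DMEM/10% fetal calf serum. Incubated with 0.5 nM [3H]CP55,940 and test compound at 1 nM–10 µM with BSA (5 mg/mL), 1 h at 30 °C. Nonspecific binding defined with excess unlabelled CP55,940. GF/B filtration, then scintillation counting.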

Homo sapiens = organism: Homo sapiens; experiment: Selectivity ratio of Ki for human CB1 receptor to Ki for human CB2 receptor
Mus musculus [4] = experiment: Antinociceptive activity in Harlan ICR mouse assessed as latency to heat-induced tail flicking at 80 umol/kg, iv at 20 mins relative to control; format: functional
Cannabinoid receptor 1 = Cannabinoid receptor 1 (Homo sapiens, UniProt P21554); experiment: Displacement of [3H]CP55940 from human CB1 receptor expressed in HEK293 cells after 1 hr by liquid scintillation spectrophotometry; format: cell-based
Method in brief: as §3, with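 “HEK-293” for “CHO”, “CB1,” for “CB2,”, “FBS.” for “fetal calf serum.”, “µM in buffer” for “µM”, “Filtered through GF/B,” for “GF/B filtration,”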

Mus musculus [5] = experiment: Locomotor activity in Harlan ICR mouse assessed as inhibition of activity level at 27 umol/kg, iv from 5 to 15 mins by spontaneous locomotor activity test relative to vehicle treated control; format: functional; method in brief: as §1
Mus musculus [6] = experiment: Hypothermic activity in Harlan ICR mouse assessed as change in rectal temperature at 27 umol/kg, iv at 30 mins; format: functional; method in brief: as §2
Mus musculus [7] = experiment: Antinociceptive activity in Harlan ICR mouse assessed as latency to heat-induced tail flicking at 27 umol/kg, iv at 20 mins relative to control; format: functional
Mus musculus [8] = experiment: Hypothermic activity in Harlan ICR mouse assessed as change in rectal temperature at 6.9 umol/kg, iv at 30 mins; format: functional
Method in brief: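 Male ICR mice, 18–25 g, dosed iv in the tail vein with a single probe dose in emulphor–ethanol–saline 1:1:18. Rectal thermistor probe inserted to 25 mm. Baseline read before injection and again at 30 min. Reported as the change from pre-injection temperature (Δ°C). n = 6 per dose.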

Mus musculus [9] = experiment: Antinociceptive activity in Harlan ICR mouse assessed as latency to heat-induced tail flicking at 6.9 umol/kg, iv at 20 mins relative to control; format: functional
Mus musculus [10] = experiment: Locomotor activity in Harlan ICR mouse assessed as inhibition of activity level at 6.9 umol/kg, iv from 5 to 15 mins by spontaneous locomotor activity test relative to vehicle treated control; format: functional
Method in brief: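 Spontaneous activity in male ICR mice (18–25 g) after one iv tail-vein probe dose in 1:1:18 emulphor–ethanol–saline. Photocell beam interruptions (16 beams per chamber) recorded over 10 min, 5–15 min after dosing. Reported as % inhibition relative to the vehicle group. n = 6 per dose.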

Mus musculus [11] = experiment: Induction of catalepsy in Harlan ICR mouse at 6.9 umol/kg, iv at 40 mins measured for 5 mins by ring immobility test; format: functional
Method in brief: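 Ring test on male ICR mice given one probe dose iv (tail vein; 1:1:18 emulphor–ethanol–saline). At 40 min each mouse is placed on a 5.5 cm ring 16 cm high and scored over 5 min by blinded observers. Up to 5 escapes allowed; data dropped if escapes occur before 2.5 min. Immobility index = time motionless/300 s × 100. n = 6 per dose.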

Mus musculus [12] = experiment: Locomotor activity in Harlan ICR mouse assessed as inhibition of activity level at 66 umol/kg, iv from 5 to 15 mins by spontaneous locomotor activity test relative to vehicle treated control; format: functional; method in brief: as §1
Mus musculus [13] = experiment: Hypothermic activity in Harlan ICR mouse assessed as change in rectal temperature at 66 umol/kg, iv at 30 mins; format: functional; method in brief: as §2
Mus musculus [14] = experiment: Antinociceptive activity in Harlan ICR mouse assessed as latency to heat-induced tail flicking at 66 umol/kg, iv at 20 mins relative to control; format: functional
Mus musculus [15] = experiment: Antinociceptive activity in Harlan ICR mouse assessed as latency to heat-induced tail flicking at […], iv at 20 mins relative to control; format: functional
Mus musculus [16] = experiment: Hypothermic activity in Harlan ICR mouse assessed as change in rectal temperature at […], iv at 30 mins; format: functional
Mus musculus [17] = experiment: Locomotor activity in Harlan ICR mouse assessed as inhibition of activity level at […], iv from 5 to 15 mins by spontaneous locomotor activity test relative to vehicle treated control; format: functional
Mus musculus [18] = experiment: Induction of catalepsy in Harlan ICR mouse at […], iv at 40 mins measured for 5 mins by ring immobility test; format: functional
Mus musculus [19] = experiment: Locomotor activity in Harlan ICR mouse assessed as inhibition of activity level at 68 umol/kg, iv from 5 to 15 mins by spontaneous locomotor activity test relative to vehicle treated control; format: functional; method in brief: as §1
Mus musculus [20] = experiment: Antinociceptive activity in Harlan ICR mouse assessed as latency to heat-induced tail flicking at 68 umol/kg, iv at 20 mins relative to control; format: functional, organism-based
Mus musculus [21] = experiment: Locomotor activity in Harlan ICR mouse assessed as inhibition of activity level at 91 umol/kg, iv from 5 to 15 mins by spontaneous locomotor activity test relative to vehicle treated control; format: functional; method in brief: as §1
Mus musculus [22] = experiment: Hypothermic activity in Harlan ICR mouse assessed as change in rectal temperature at 91 umol/kg, iv at 30 mins; format: functional; method in brief: as §2
Mus musculus [23] = experiment: Induction of catalepsy in iv dosed Harlan ICR mouse at 40 mins measured for 5 mins by ring immobility test; format: functional
Mus musculus [24] = experiment: Antinociceptive activity in Harlan ICR mouse assessed as latency to heat-induced tail flicking at 91 umol/kg, iv at 20 mins relative to control; format: functional

Sequence of Cannabinoid receptor 2 (P34972 whole entry): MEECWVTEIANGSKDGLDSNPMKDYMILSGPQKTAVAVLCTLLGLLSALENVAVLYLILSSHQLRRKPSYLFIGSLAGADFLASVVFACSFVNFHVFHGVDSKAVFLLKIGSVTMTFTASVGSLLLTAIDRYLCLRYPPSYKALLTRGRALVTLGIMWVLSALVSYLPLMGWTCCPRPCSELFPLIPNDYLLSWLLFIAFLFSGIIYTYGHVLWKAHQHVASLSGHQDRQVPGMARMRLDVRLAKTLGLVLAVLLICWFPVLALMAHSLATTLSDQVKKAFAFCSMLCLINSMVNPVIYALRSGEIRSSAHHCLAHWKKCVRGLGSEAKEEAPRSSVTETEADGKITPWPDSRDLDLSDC
Sequence of Cannabinoid receptor 1 (P21554 whole entry): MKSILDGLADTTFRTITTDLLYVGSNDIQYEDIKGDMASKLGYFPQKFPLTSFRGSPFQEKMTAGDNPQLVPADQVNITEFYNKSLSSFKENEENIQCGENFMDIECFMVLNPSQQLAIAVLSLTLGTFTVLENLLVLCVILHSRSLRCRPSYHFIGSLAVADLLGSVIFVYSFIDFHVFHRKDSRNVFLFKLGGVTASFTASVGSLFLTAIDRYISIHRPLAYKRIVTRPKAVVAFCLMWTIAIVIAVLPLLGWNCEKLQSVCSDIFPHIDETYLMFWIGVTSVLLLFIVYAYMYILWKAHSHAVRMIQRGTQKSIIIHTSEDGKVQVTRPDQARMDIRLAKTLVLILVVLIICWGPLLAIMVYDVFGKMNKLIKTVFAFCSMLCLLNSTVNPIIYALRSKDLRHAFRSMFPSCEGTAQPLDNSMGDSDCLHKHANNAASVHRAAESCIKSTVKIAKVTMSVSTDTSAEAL

Question: For `CCCCCn1cc(C(=O)c2cccc3cccc(Cl)c23)c2ccccc21`, which inhibition in vivo at 80 µmol/kg (Mus musculus [1]) is on record?
Answer: Its inhibition in vivo at 80 µmol/kg is 94%.

Question: What about the Activity (Mus musculus [2]) of the same compound?
Answer: Its Activity is -6.9%.

Question: What about the Activity (Mus musculus [3]) of the same compound?
Answer: The Activity was 92%.

Question: And the Ki (Cannabinoid receptor 2)?
Answer: The Ki was 10 nM.

Question: And the Ratio Ki (Homo sapiens)?
Answer: The Ratio Ki was 2.3.

Question: What about the Activity (Mus musculus [4]) of the same compound?
Answer: The Activity was 100%.

Question: What about the Ki (Cannabinoid receptor 1) of the same compound?
Answer: Its Ki is 23 nM.

Question: How did the inhibition in vivo at 27 µmol/kg (Mus musculus [5]) turn out when `CCCCCn1cc(C(=O)c2ccc(Cl)c3ccccc23)c2ccccc21` was run?
Answer: Its inhibition in vivo at 27 µmol/kg is 82%.

Question: And the Activity (Mus musculus [6])?
Answer: Its Activity is -4.9%.

Question: What about the Ki (Cannabinoid receptor 2) of the same compound?
Answer: Its Ki is 2.8 nM.

Question: What about the Ratio Ki (Homo sapiens) of the same compound?
Answer: The Ratio Ki was 0.8.

Question: And the Activity (Mus musculus [7])?
Answer: Its Activity is 90%.

Question: And the Ki (Cannabinoid receptor 1)?
Answer: The Ki was 2.3 nM.

Question: With `CCCCCn1c(C)c(C(=O)c2cccc3cccc(Br)c23)c2ccccc21` as the compound, how does the Activity (Mus musculus [8]) read?
Answer: The Activity was -3.7%.

Question: What about the Activity (Mus musculus [9]) of the same compound?
Answer: Its Activity is 100%.

Question: What about the inhibition in vivo at 6.9 µmol/kg (Mus musculus [10]) of the same compound?
Answer: The inhibition in vivo at 6.9 µmol/kg was 79%.

Question: What about the Ki (Cannabinoid receptor 2) of the same compound?
Answer: Its Ki is 10 nM.

Question: And the Ratio Ki (Homo sapiens)?
Answer: Its Ratio Ki is 5.5.

Question: And the Activity (Mus musculus [11])?
Answer: The Activity was 53%.

Question: What about the Ki (Cannabinoid receptor 1) of the same compound?
Answer: Its Ki is 54 nM.

Question: For `CCCn1c(C)c(C(=O)c2ccc(I)c3ccccc23)c2ccccc21`, which inhibition in vivo at 66 µmol/kg (Mus musculus [12]) is on record?
Answer: Its inhibition in vivo at 66 µmol/kg is 74%.

Question: And the Ki (Cannabinoid receptor 2)?
Answer: Its Ki is 20 nM.

Question: And the Ratio Ki (Homo sapiens)?
Answer: The Ratio Ki was 25.

Question: And the Activity (Mus musculus [13])?
Answer: Its Activity is -3%.

Question: And the Activity (Mus musculus [14])?
Answer: The Activity was 60%.

Question: And the Ki (Cannabinoid receptor 1)?
Answer: Its Ki is 501 nM.

Question: What does the source list for `CCCn1cc(C(=O)c2ccc(I)c3ccccc23)c2ccccc21`?
Answer: Activity (Mus musculus [15]): 26%; Activity (Mus musculus [16]): -1.7%; inhibition in vivo at […] (Mus musculus [17]): 10%; Ki (Cannabinoid receptor 2): 6.6 nM; Ratio Ki (Homo sapiens): 21; Ki (Cannabinoid receptor 1): 140 nM; Activity (Mus musculus [18]): 2%

Question: Which results are given for `CCCn1cc(C(=O)c2cccc3cccc(I)c23)c2ccccc21`?
Answer: inhibition in vivo at 68 µmol/kg (Mus musculus [19]): -25%; Activity (Mus musculus [20]): inactive; Ki (Cannabinoid receptor 2): 152 nM; Ratio Ki (Homo sapiens): 19; Ki (Cannabinoid receptor 1): 2960 nM

Question: What does the source list for `CCCn1cc(C(=O)c2ccc(F)c3ccccc23)c2ccccc21`?
Answer: inhibition in vivo at 91 µmol/kg (Mus musculus [21]): 67%; Activity (Mus musculus [22]): -3.3%; Ki (Cannabinoid receptor 2): 33 nM; Ratio Ki (Homo sapiens): 7; Activity (Mus musculus [23]): inactive; Ki (Cannabinoid receptor 1): 240 nM; Activity (Mus musculus [24]): 59%
